{"source": "paper PMC7760462", "about": "(ACS Central Science, 2020)", "key": {"RAW 264.7 macrophages": {"test_system": "RAW 264.7 macrophages", "experiment": "MTT cell viability assay", "format": "cell-based", "conditions": "Mus musculus, RAW264.7, 24 h, read-out: IC50, RAW"}, "MRSA (USA100)": {"test_system": "MRSA (USA100)", "experiment": "Antimicrobial activity against extracellular bacteria", "format": "cell-based, methicillin-resistant Staphylococcus aureus", "conditions": "Staphylococcus aureus, MRSA|USA100, 18 h, read-out: extracellular MIC, MRSA"}, "S. aureus (ATCC12608)": {"test_system": "S. aureus (ATCC12608)", "experiment": "Characterization of cell wall inhibition by SEM", "format": "cell-based, Staphylococcus aureus", "conditions": "S. aureus treated 12 h at drug/bacteria ratio equivalent to MIC determination", "method_in_brief": "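S. aureus ATCC12608 was treated with the test compound, with PBS, free vancomycin and the unconjugated polypeptide as comparators. Cell wall morphology was then examined by scanning electron microscopy.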"}, "[1]": {"test_system": "bacteria exposed to subinhibitory concentrations", "experiment": "Resistance test by serial passage", "format": "cell-based"}, "[2]": {"conditions": "by previous studies; cited from earlier work"}, "[3]": {"test_system": "kidney of MRSA-infected mice", "experiment": "Kidney histology analysis", "format": "in vivo, mice (CD1-IGS)", "conditions": "72 h after infection (Figure 5e)", "method_in_brief": "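Mice were infected with MRSA USA100 (2 × 10^7 CFU) by tail-vein injection at 0 h. They received intraperitoneal PBS, vancomycin (100 mg/kg), test compound (72 mg/kg) or unconjugated polypeptide (50 mg/kg, molar equivalent) at 24 and 36 h. Mice were sacrificed at 72 h, and kidneys were H&E-stained for granulomatous foci, immune-cell infiltration and tubular necrosis.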"}, "VRE (ATCC51858)": {"test_system": "VRE (ATCC51858)", "experiment": "Antimicrobial activity against extracellular bacteria", "format": "cell-based, vancomycin-resistant enterococci", "conditions": "Enterococcus, 18 h, read-out: extracellular MIC, VRE"}}, "data": [{"smiles": "CN[C@H](CC(C)C)C(=O)N[C@H]1C(=O)N[C@@H](CC(N)=O)C(=O)N[C@H]2C(=O)N[C@H]3C(=O)N[C@H](C(=O)N[C@H](C(=O)O)c4cc(O)cc(O)c4-c4cc3ccc4O)[C@H](O)c3ccc(c(Cl)c3)Oc3cc2cc(c3O[C@@H]2O[C@H](CO)[C@@H](O)[C@H](O)[C@H]2O[C@H]2C[C@](C)(N)[C@H](O)[C@H](C)O2)Oc2ccc(cc2Cl)[C@H]1O", "note": "[Van, vancomycin]", "values": [{"measurement": "IC50", "setting": "RAW 264.7 macrophages", "result": "> 706", "unit": "µM"}, {"measurement": "MIC", "setting": "MRSA (USA100)", "result": 0.69, "unit": "µM"}, {"measurement": "cell wall appearance by SEM", "setting": "S. aureus (ATCC12608)", "result": "damaged bacterial cell wall"}, {"measurement": "resistance induction, change in MIC", "setting": "[1]; over/after 20 passages at subinhibitory concentration", "result": "tripling"}, {"measurement": "resistance induction, change in MIC", "setting": "[1]; within 5 passages at subinhibitory concentration", "result": "MIC doubling"}, {"measurement": "serum Cmax", "setting": "[2]", "result": "~50", "unit": "µg/mL"}, {"measurement": "granulomatous foci in kidney (H&E)", "setting": "[3]", "result": "almost no granulomatous foci"}, {"measurement": "MIC", "setting": "VRE (ATCC51858)", "result": 176, "unit": "µM"}]}]}
